According to ChEMBL document CHEMBL2034860, “Cytotoxic heterocyclic triterpenoids derived from betulin and betulinic acid” (Bioorg Med Chem, 2012):

Columns and labels:
[1] = test system: CCRF-CEM; test: Cytotoxicity against human CCRF-CEM cells after 72 hrs by MTT assay; assay type: functional, cell-based
[2] = Solubility of the compound in water based media; assay type: physicochemical; conditions: buffer
[3] = test system: HCT-116; test: Cytotoxicity against human HCT116 cells after 72 hrs by MTT assay; assay type: functional, cell-based; conditions: HCT-116, 72 h
How it was run: (§1)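 Cells seeded at 2500–30,000 per well according to cell type and pre-incubated 24 h at 37 °C, 5% CO2. Four-fold dilutions of compounds dissolved in 10% DMSO were added at time zero, in quadruplicate, then incubated 72 h. MTT was added for a further 1–4 h and formazan dissolved in 10% aq SDS (pH 5.5) overnight at 37 °C. OD was read at 540 nm. Survival was taken as % of mean control OD, and IC50 was read from dose-response curves.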

[4] = test system: K562; test: Cytotoxicity against human paclitaxel resistant K562 cells after 72 hrs by MTT assay; assay type: functional, cell-based; conditions: K562, 72 h; how it was run: as §1
[5] = test system: A549; test: Cytotoxicity against human A549 cells after 72 hrs by MTT assay; assay type: functional, cell-based; conditions: A549, 72 h; how it was run: as §1
[6] = test system: CCRF-CEM; test: Cytotoxicity against human daunorubicine resistant CEM cells after 72 hrs by MTT assay; assay type: functional, cell-based; how it was run: as §1
[7] = test system: MRC5; test: Cytotoxicity against human MRC5 cells after 72 hrs by MTT assay; assay type: cell-based; conditions: MRC5, 72 h; how it was run: as §1
[8] = test system: K562; test: Cytotoxicity against human K562 cells after 72 hrs by MTT assay; assay type: functional, cell-based; conditions: K562, 72 h; how it was run: as §1
[9] = test system: HCT-116; test: Cytotoxicity against human p53-deficient HCT116 cells after 72 hrs by MTT assay; assay type: functional, cell-based; conditions: HCT-116, 72 h; how it was run: as §1
[10] = Therapeutic index, ratio of IC50 for human BJ cells to IC50 for human K562 cells; assay type: cell-based; conditions: BJ cells versus K562 cells, read-out: Ratio IC50
[11] = Therapeutic index, ratio of IC50 for human BJ cells to IC50 for human CCRF-CEM cells; assay type: cell-based; conditions: BJ cells versus CCRF-CEM cells, read-out: Ratio IC50
[12] = Therapeutic index, ratio of IC50 for human BJ cells to IC50 for paclitaxel-resistant human K562 cells; assay type: cell-based; conditions: BJ cells versus paclitaxel-resistant K562 cells, read-out: Ratio IC50
[13] = Therapeutic index, ratio of IC50 for human MRC5 cells to IC50 for human CCRF-CEM cells; assay type: cell-based; conditions: MRC5 cells versus CCRF-CEM cells, read-out: Ratio IC50
[14] = test system: BJ; test: Cytotoxicity against human BJ cells after 72 hrs by MTT assay; assay type: cell-based; how it was run: as §1

SMILES: CCOC(=O)C1=C(O)C(C)(C)[C@@H]2CC[C@]3(C)[C@H](CC[C@@H]4[C@H]5[C@H](C(C)C)CC[C@]5(C(=O)O)CC[C@]43C)[C@@]2(C)C1
- IC50 [1]: 142 µM

SMILES: CC1(C)CC[C@]23CC[C@]4(C)[C@H](CC[C@@H]5[C@@]6(C)Cc7c[nH]nc7C(C)(C)[C@@H]6CC[C@]54C)[C@H]2[C@H]1OC3
- solubility [2]: Insoluble
- IC50 [1]: 210 µM

SMILES: CC(C)[C@@H]1CC[C@]2(C(=O)O)CC[C@]3(C)[C@H](CC[C@@H]4[C@@]5(C)CC(Br)(Br)C(=O)C(C)(C)[C@@H]5CC[C@]43C)[C@@H]12
- IC50 [3]: 2.4 µM
- IC50 [4]: 1.1 µM
- IC50 [5]: 8.4 µM
- IC50 [6]: 7 µM
- IC50 [7]: 8 µM
- IC50 [8]: 0.9 µM
- IC50 [9]: 2.6 µM
- selectivity ratio [10]: > 10
- selectivity ratio [11]: > 10
- IC50 [1]: 1 µM
- selectivity ratio [12]: > 10
- selectivity ratio [13]: 8
- IC50 [14]: 13.3 µM

SMILES: CC1(C)CC[C@]23CC[C@]4(C)[C@H](CC[C@@H]5[C@@]6(C)CC(Br)(Br)C(=O)C(C)(C)[C@@H]6CC[C@]54C)[C@H]2[C@H]1OC3
- IC50 [1]: > 250 µM

SMILES: CC1(C)CC[C@]23CC[C@]4(C)[C@H](CC[C@@H]5[C@@]6(C)C/C(=C/O)C(=O)C(C)(C)[C@@H]6CC[C@]54C)[C@H]2[C@H]1OC3
- IC50 [1]: > 250 µM

SMILES: C=C(C)[C@@H]1CC[C@]2(C(=O)O)CC[C@]3(C)[C@H](CC[C@@H]4[C@@]5(C)C/C(=C/O)C(=O)C(C)(C)[C@@H]5CC[C@]43C)[C@@H]12
- IC50 [3]: 12.1 µM
- IC50 [4]: 12.7 µM
- IC50 [5]: 17.6 µM
- IC50 [6]: 29.6 µM
- IC50 [7]: 29.9 µM
- IC50 [8]: 8.4 µM
- IC50 [9]: 13.7 µM
- selectivity ratio [10]: 6.6
- selectivity ratio [11]: > 10
- IC50 [1]: 4 µM
- selectivity ratio [12]: 4.4
- selectivity ratio [13]: 8.5
- IC50 [14]: 55.5 µM

SMILES: CC(C)[C@@H]1CC[C@]2(C(=O)O)CC[C@]3(C)[C@H](CC[C@@H]4[C@@]5(C)C/C(=C/O)C(=O)C(C)(C)[C@@H]5CC[C@]43C)[C@@H]12
- IC50 [1]: 61 µM

SMILES: CCOC(=O)C1=C(O)C(C)(C)[C@@H]2CC[C@]3(C)[C@H](CC[C@@H]4[C@H]5[C@H]6OC[C@@]5(CCC6(C)C)CC[C@]43C)[C@@]2(C)C1
- IC50 [1]: > 250 µM

SMILES: C=C(C)[C@@H]1CC[C@]2(C(=O)O)CC[C@]3(C)[C@H](CC[C@@H]4[C@@]5(C)CC(C(=O)OCC)=C(O)C(C)(C)[C@@H]5CC[C@]43C)[C@@H]12
- IC50 [1]: 161 µM

SMILES: C=C(C)[C@@H]1CC[C@]2(C(=O)O)CC[C@]3(C)[C@H](CC[C@@H]4[C@@]5(C)Cc6c[nH]nc6C(C)(C)[C@@H]5CC[C@]43C)[C@@H]12
- IC50 [3]: 4.5 µM
- IC50 [4]: 3 µM
- IC50 [5]: 5.2 µM
- IC50 [6]: 10.4 µM
- IC50 [7]: 14.1 µM
- IC50 [8]: 2.6 µM
- IC50 [9]: 3.3 µM
- solubility [2]: Insoluble
- IC50 [1]: 3 µM
- IC50 [14]: 35.8 µM

SMILES: CC(C)[C@@H]1CC[C@]2(C(=O)O)CC[C@]3(C)[C@H](CC[C@@H]4[C@@]5(C)Cc6c[nH]nc6C(C)(C)[C@@H]5CC[C@]43C)[C@@H]12
- IC50 [3]: 3.9 µM
- IC50 [4]: 2.7 µM
- IC50 [5]: 3.6 µM
- IC50 [6]: 8.2 µM
- IC50 [7]: 13.4 µM
- IC50 [8]: 3.5 µM
- IC50 [9]: 2.8 µM
- solubility [2]: Insoluble
- IC50 [1]: 3 µM
- IC50 [14]: 22.4 µM

SMILES: CC1(C)CC[C@]23CC[C@]4(C)[C@H](CC[C@@H]5[C@@]6(C)Cc7cnn(-c8ccccc8)c7C(C)(C)[C@@H]6CC[C@]54C)[C@H]2[C@H]1OC3
- solubility [2]: Insoluble
- IC50 [1]: 250 µM

SMILES: C=C(C)[C@@H]1CC[C@]2(C(=O)O)CC[C@]3(C)[C@H](CC[C@@H]4[C@@]5(C)Cc6cnn(-c7ccccc7)c6C(C)(C)[C@@H]5CC[C@]43C)[C@@H]12
- solubility [2]: Insoluble
- IC50 [1]: 31 µM

SMILES: CC(C)[C@@H]1CC[C@]2(C(=O)O)CC[C@]3(C)[C@H](CC[C@@H]4[C@@]5(C)Cc6cnn(-c7ccccc7)c6C(C)(C)[C@@H]5CC[C@]43C)[C@@H]12
- solubility [2]: Insoluble
- IC50 [1]: 45 µM

SMILES: CC1(C)CC[C@]23CC[C@]4(C)[C@H](CC[C@@H]5[C@@]6(C)Cc7c(n[nH]c7O)C(C)(C)[C@@H]6CC[C@]54C)[C@H]2[C@H]1OC3
- solubility [2]: Insoluble
- IC50 [1]: 33 µM

SMILES: CC(C)[C@@H]1CC[C@]2(C(=O)O)CC[C@]3(C)[C@H](CC[C@@H]4[C@@]5(C)Cc6c(n[nH]c6O)C(C)(C)[C@@H]5CC[C@]43C)[C@@H]12
- solubility [2]: Insoluble
- IC50 [1]: 123 µM

SMILES: CC1(C)CC[C@]23CC[C@]4(C)[C@H](CC[C@@H]5[C@@]6(C)Cc7conc7C(C)(C)[C@@H]6CC[C@]54C)[C@H]2[C@H]1OC3
- solubility [2]: Insoluble
- IC50 [1]: > 250 µM

SMILES: CC1(C)CC[C@]23CC[C@]4(C)[C@H](CC[C@@H]5[C@@]6(C)Cc7cnoc7C(C)(C)[C@@H]6CC[C@]54C)[C@H]2[C@H]1OC3
- solubility [2]: Insoluble
- IC50 [1]: > 250 µM

SMILES: CC1(C)CC[C@]23CC[C@]4(C)[C@H](CC[C@@H]5[C@@]6(C)Cc7sc(N)nc7C(C)(C)[C@@H]6CC[C@]54C)[C@H]2[C@H]1OC3
- solubility [2]: Insoluble
- IC50 [1]: 85 µM

SMILES: CC(C)[C@@H]1CC[C@]2(C(=O)O)CC[C@]3(C)[C@H](CC[C@@H]4[C@@]5(C)Cc6sc(N)nc6C(C)(C)[C@@H]5CC[C@]43C)[C@@H]12
- IC50 [3]: 5.1 µM
- IC50 [4]: 6.9 µM
- IC50 [5]: 7 µM
- IC50 [6]: 11.2 µM
- IC50 [7]: 15.7 µM
- IC50 [8]: 4.8 µM
- IC50 [9]: 4.3 µM
- solubility [2]: Insoluble
- IC50 [1]: 3 µM
- IC50 [14]: 24.9 µM

SMILES: CC1(C)CC[C@]23CC[C@]4(C)[C@H](CC[C@@H]5[C@@]6(C)Cc7sc(Br)nc7C(C)(C)[C@@H]6CC[C@]54C)[C@H]2[C@H]1OC3
- solubility [2]: Insoluble
- IC50 [1]: 150 µM

SMILES: CC(C)[C@@H]1CC[C@]2(C(=O)O)CC[C@]3(C)[C@H](CC[C@@H]4[C@@]5(C)Cc6sc(Br)nc6C(C)(C)[C@@H]5CC[C@]43C)[C@@H]12
- solubility [2]: Insoluble
- IC50 [1]: 11 µM

SMILES: CC1(C)CC[C@]23CC[C@]4(C)[C@H](CC[C@@H]5[C@@]6(C)C=C(N7CCOCC7)C(=O)C(C)(C)[C@@H]6CC[C@]54C)[C@H]2[C@H]1OC3
- IC50 [1]: 226 µM

SMILES: CC1(C)CC[C@]23CC[C@]4(C)[C@H](CC[C@@H]5[C@@]6(C)C=C(O)C(=O)C(C)(C)[C@@H]6CC[C@]54C)[C@H]2[C@H]1OC3
- IC50 [1]: 25 µM

SMILES: CC1(C)CC[C@]23CC[C@]4(C)[C@H](CC[C@@H]5[C@@]6(C)CC(Br)C(=O)C(C)(C)[C@@H]6CC[C@]54C)[C@H]2[C@H]1OC3 (mixture of isomers)
- IC50 [1]: > 250 µM

SMILES: C=C(C)[C@@H]1CC[C@]2(C(=O)O)CC[C@]3(C)[C@H](CC[C@@H]4[C@@]5(C)Cc6c(n[nH]c6O)C(C)(C)C5CC[C@]43C)[C@@H]12 (single isomer, unassigned)
- solubility [2]: Insoluble
- IC50 [1]: 22 µM

SMILES: CC(C)[C@@H]1CC[C@]2(C(=O)O)CC[C@]3(C)[C@H](CC[C@@H]4[C@@]5(C)CCC(=O)C(C)(C)[C@@H]5CC[C@]43C)[C@@H]12 [DIHYDROBETULONIC ACID]
- IC50 [3]: 4.1 µM
- IC50 [4]: 4 µM
- IC50 [5]: 5.9 µM
- IC50 [6]: 9.4 µM
- IC50 [7]: 11.7 µM
- IC50 [8]: 2.5 µM
- IC50 [9]: 6.1 µM
- IC50 [1]: 4 µM
- IC50 [14]: 22.6 µM
